Screens from PubChem BioAssay.
In the library only some 2.9% were active in any assay of this set; here they are far more common.
MEKK2 mut-MEK5 – signal of MEK5 binding to mutant human MEKK2 PB1 domain; percent response, % at 10 µM; 290,000 compounds, 0.35% hits; bead flow cytometry, Alexa488-MEK5 binding to MEKK2 mutant; in the data active = percent response above about 24%, passing the limit was not always enough
ATG4B inh – ATG4B (human) cysteine protease inhibition. Q9Y4P1. ATG4B cleavage of LC3-PLA2, NBD-HPC fluorescence, 1 h. inhibition, % at 8.33 µM. 340,000 compounds, 0.51% hits. AID 504462; in the data active = inhibition above about 40%
Target sequence (Q9Y4P1 whole entry, looked up): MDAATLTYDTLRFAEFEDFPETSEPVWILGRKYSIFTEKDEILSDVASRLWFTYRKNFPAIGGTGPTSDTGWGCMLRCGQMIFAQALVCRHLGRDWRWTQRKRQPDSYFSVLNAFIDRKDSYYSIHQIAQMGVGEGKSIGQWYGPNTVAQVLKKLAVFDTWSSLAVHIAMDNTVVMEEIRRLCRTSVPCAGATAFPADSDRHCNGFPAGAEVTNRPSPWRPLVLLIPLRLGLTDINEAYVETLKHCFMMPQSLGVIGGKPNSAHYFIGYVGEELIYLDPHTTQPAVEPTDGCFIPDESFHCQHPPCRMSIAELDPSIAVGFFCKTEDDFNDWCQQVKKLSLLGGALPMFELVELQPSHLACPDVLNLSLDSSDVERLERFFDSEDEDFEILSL
MEKK2wt PB1 HTS – raises or lowers MEK5 binding to wildtype human MEKK2 PB1 domain. Q9Y2U5. bead flow cytometry, Alexa488-MEK5 binding to MEKK2 WT; actives lie on both sides. binding response (% of control), % at 10 µM. 290,000 compounds, 1.1% hits. AID 1531; in the data active = binding response below about 67% or above about 130%
B2AR ag – human beta-2 adrenergic receptor agonism by FAP | P07550 | Am2.2-beta2AR cells, FAP receptor internalization, flow cytometry | response, % (test concentration not listed) | 340,000 compounds, 0.43% hits;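 active = response above a set limit, near 3 SD of response in nonfluorescent compounds, cut at about 42% in these data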
MEKK3 PB1 HTS – modulators (inhibitors or enhancers) of MEK5 binding to human MEKK3 PB1 domain; binding response (% of control), % at 10 µM; 290,000 compounds, 1.4% hits; AID 1529; bead-based flow cytometry, Alexa488-MEK5 binding to MEKK3; actives lie on both sides; 0 = blocked by unlabeled MEK5, 100 = vehicle; Q99759;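 active = binding response more than 3 SD above or below the average of its plate-row segment, actives on both sides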;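 note: Alexa488 bead fluorescence after subtracting the streptavidin-only scavenger bead signal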
Dynein transport – dynein cargo transport inhibition; 3617.4 mouse cells, GR-EGFP nuclear translocation imaging; test concentration mostly 20 µM; stimulated with dexamethasone, 1 µM; active compounds read low; z-score, hits read low; 220,000 compounds, 0.47% hits;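 active = plate z-score of nuclear minus cytoplasmic receptor signal below a set negative limit, without overly bright fluorescence or cell loss, cut at about -3.5 in these data, passing the limit was not always enough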;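 note: z-score of nuclear minus cytoplasmic ring GR-EGFP intensity difference per well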
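Schedule: 48 h induction, then 1 h compound, then 30 min agonist, 37 °C. Buffer or medium: tetracycline-free induction medium containing charcoal-stripped FBS. Reagent: 1.0 µM final dexamethasone stimulus. Evaluation: nuclear versus cytoplasmic GR-EGFP signal, averaged per well. Signal: high-content fluorescence imaging after fixation.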
PLA2 counter – inhibits human PLA2, flagging false ATG4B inhibitors | shares compounds with ATG4B inh | purified PLA2, NBD-C6-HPC fluorescence, 45 min | inhibition, % at 8.33 µM | 1,600 compounds, 66% hits; in the data active = inhibition above about 50%
Target sequence (P04054 whole entry, looked up): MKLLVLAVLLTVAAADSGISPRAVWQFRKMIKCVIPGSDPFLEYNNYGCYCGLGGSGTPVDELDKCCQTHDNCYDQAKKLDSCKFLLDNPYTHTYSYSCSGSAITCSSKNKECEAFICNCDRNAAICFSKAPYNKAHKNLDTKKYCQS
* marks the source's active call; other numbers are inactive results.

Cc1ccc(C)c(N2CCN(C(=O)CCn3c(=S)[nH]c4cc5c(cc4c3=O)OCO5)CC2)c1 was read as MEKK2 mut-MEK5 -4, ATG4B inh 51*, MEKK2wt PB1 HTS 91, B2AR ag -3, MEKK3 PB1 HTS 98, Dynein transport -0.4 and PLA2 counter 50*.
O=C(Nc1cccc2ccccc12)NC1CCCCC1 was read as MEKK2 mut-MEK5 7, ATG4B inh -5, MEKK2wt PB1 HTS 105, B2AR ag -2 and MEKK3 PB1 HTS 105.
For Cc1cccc(NC(=O)COC(=O)c2ccccc2-c2nc3ccccc3s2)c1C the results were MEKK2 mut-MEK5 1, ATG4B inh 48*, MEKK2wt PB1 HTS 91, B2AR ag -8, MEKK3 PB1 HTS 93, Dynein transport -0.1 and PLA2 counter 51*.
`Clc1cccc(-c2nnc(SC/C=C/c3ccccc3)n2Cc2ccco2)c1` gave MEKK2 mut-MEK5 -1, ATG4B inh 55*, MEKK2wt PB1 HTS 94, B2AR ag 0, MEKK3 PB1 HTS 101, Dynein transport -1.3 and PLA2 counter 56*.
For CCN(CC)c1ccc(NC(=O)CCN2C(=O)c3ccccc3S2(=O)=O)c(C)c1 the results were ATG4B inh -8 and B2AR ag 1.
For Cc1cccc(NC(=S)NC2CC3CCCC(C2)N3Cc2cccs2)c1C (stereo not drawn) the results were ATG4B inh 49*, B2AR ag 19, Dynein transport 0.26 and PLA2 counter 59*.
Screening COC(=O)c1cccc(NC(=S)NCc2ccc(F)cc2)c1 returned MEKK2 mut-MEK5 -5, ATG4B inh 42*, MEKK2wt PB1 HTS 100, B2AR ag -1, MEKK3 PB1 HTS 95, Dynein transport 1.1 and PLA2 counter 50*.
Cc1ccc(N(CC(=O)Nc2ccc(F)c(Cl)c2)S(=O)(=O)c2c(C)noc2C)cc1 was read as MEKK2 mut-MEK5 4, ATG4B inh 41*, MEKK2wt PB1 HTS 114, B2AR ag -2, MEKK3 PB1 HTS 107, Dynein transport 0.88 and PLA2 counter 61*.
For O=[N+]([O-])c1ccc(O)c(/C=N/n2cnc3ccccc32)c1 the results were MEKK2 mut-MEK5 3, ATG4B inh 9, MEKK2wt PB1 HTS 95, B2AR ag 15, MEKK3 PB1 HTS 100 and Dynein transport -0.9.
`CC(=O)Nc1ccc(Nc2cc(C)nc3c(-c4ccccc4)c(C)nn23)cc1` gave MEKK2 mut-MEK5 -5, ATG4B inh -7, MEKK2wt PB1 HTS 94, B2AR ag -7, MEKK3 PB1 HTS 91 and Dynein transport 0.32.
Screening CC(C)Cc1ccc(CN2CCCC(NC(=O)c3ccnn3C)C2)cc1 (stereo not drawn) returned MEKK2 mut-MEK5 4, ATG4B inh 42*, MEKK2wt PB1 HTS 106, B2AR ag -2, MEKK3 PB1 HTS 98 and PLA2 counter 49.
Screening O=C(c1cc(-c2ccco2)on1)N1CCCc2ccccc21 returned MEKK2 mut-MEK5 -2, ATG4B inh 63*, MEKK2wt PB1 HTS 93, B2AR ag -9, MEKK3 PB1 HTS 97, Dynein transport -0.11 and PLA2 counter 49.
For Cc1ccc(C)c(-n2c(C)cc(/C=N/NC(=O)c3c(C)nc4cc(C)ccn34)c2C)c1 the results were MEKK2 mut-MEK5 8, ATG4B inh 3, MEKK2wt PB1 HTS 94, B2AR ag 24, MEKK3 PB1 HTS 104 and Dynein transport 0.4.
For CC(CNC(=O)CN1C(=O)NC2(CCCCC2)C1=O)c1ccccc1 (stereo not drawn) the results were ATG4B inh -13 and B2AR ag -4.
`COc1ccc(NC(=O)CNCCC2=CCCCC2)cc1` gave MEKK2 mut-MEK5 -4, ATG4B inh 1, MEKK2wt PB1 HTS 96, B2AR ag 1, MEKK3 PB1 HTS 89 and Dynein transport -0.15.
`CCN(c1cccc(C)c1)S(=O)(=O)c1ccc2c(c1)CCCN2C(C)=O` gave MEKK2 mut-MEK5 -1, ATG4B inh -6, MEKK2wt PB1 HTS 101, B2AR ag -10 and MEKK3 PB1 HTS 101.
`Nc1c(C(=O)Nc2ccc3c(c2)OCCO3)nnn1Cc1cccc(Br)c1` gave ATG4B inh 41*, B2AR ag -7 and PLA2 counter 48.
Screening CCN(CC)C(=S)Nc1ccc([N+](=O)[O-])cc1 returned MEKK2 mut-MEK5 -2, ATG4B inh 58*, MEKK2wt PB1 HTS 96, B2AR ag 7, MEKK3 PB1 HTS 93, Dynein transport 0.41 and PLA2 counter 5.
CCOC(=O)N1CCN(S(=O)(=O)c2ccc(C(=O)N(CCCN(C)C)c3nc4ccc(CC)cc4s3)cc2)CC1 was read as MEKK2 mut-MEK5 19, ATG4B inh -11, MEKK2wt PB1 HTS 133, B2AR ag 25 and MEKK3 PB1 HTS 102.
Screening COc1sc(SC)cc1/C=N/NC(=O)c1ccncc1 returned MEKK2 mut-MEK5 -4, ATG4B inh -6, MEKK2wt PB1 HTS 97, B2AR ag -14 and MEKK3 PB1 HTS 103.
`CC(C)(C)C(=O)OCCNc1nc(-c2ccccc2)nc2ccccc12` gave MEKK2 mut-MEK5 0, ATG4B inh 54*, MEKK2wt PB1 HTS 102, B2AR ag -12, MEKK3 PB1 HTS 122, Dynein transport -0.36 and PLA2 counter 63*.
`COc1cc2nc(Cl)nc(N3CCCCC3)c2cc1OC` gave MEKK2 mut-MEK5 2, ATG4B inh 2, MEKK2wt PB1 HTS 104, B2AR ag 4, MEKK3 PB1 HTS 102 and Dynein transport 0.55.
For CCc1ccccc1N1CCN(S(=O)(=O)c2cc(OC)ccc2OC)CC1 the results were MEKK2 mut-MEK5 5, ATG4B inh 57*, MEKK2wt PB1 HTS 102, B2AR ag -1, MEKK3 PB1 HTS 100, Dynein transport -0.37 and PLA2 counter 52*.
Screening Cc1sc2nc(C(C)C)nc(SCC(=O)N3c4ccccc4CC3C)c2c1C (stereo not drawn) returned MEKK2 mut-MEK5 -1, ATG4B inh 75*, MEKK2wt PB1 HTS 97, B2AR ag -1, MEKK3 PB1 HTS 99, Dynein transport 0.9 and PLA2 counter 77*.
`CC(OC(=O)Cn1[nH]c(=O)c2ccccc2c1=O)C(=O)Nc1cccc(Cl)c1` (stereo not drawn) gave ATG4B inh -2 and B2AR ag 7.
For O=C(CCNS(=O)(=O)c1ccc(Br)s1)NCc1ccc2c(c1)OCO2 the results were MEKK2 mut-MEK5 -4, ATG4B inh -10, MEKK2wt PB1 HTS 99, B2AR ag 7, MEKK3 PB1 HTS 101 and Dynein transport 0.057.
